Assay outcomes: PubChem, Sanford-Burnham Center for Chemical Genomics
The list is a sample of the results.
Apaf1 activ – activates human Apaf-1 apoptosome. activity change, negative = activation, % at 20 µM. AID 489031. O14727. 0.31% of 330,000 active. Apaf-1 apoptosome caspase-3 activation, DEVD-Rh110 fluorescence; hits give low values;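 active = activity change at or below -40% at 20 µM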
Target sequence (O14727 whole entry, looked up): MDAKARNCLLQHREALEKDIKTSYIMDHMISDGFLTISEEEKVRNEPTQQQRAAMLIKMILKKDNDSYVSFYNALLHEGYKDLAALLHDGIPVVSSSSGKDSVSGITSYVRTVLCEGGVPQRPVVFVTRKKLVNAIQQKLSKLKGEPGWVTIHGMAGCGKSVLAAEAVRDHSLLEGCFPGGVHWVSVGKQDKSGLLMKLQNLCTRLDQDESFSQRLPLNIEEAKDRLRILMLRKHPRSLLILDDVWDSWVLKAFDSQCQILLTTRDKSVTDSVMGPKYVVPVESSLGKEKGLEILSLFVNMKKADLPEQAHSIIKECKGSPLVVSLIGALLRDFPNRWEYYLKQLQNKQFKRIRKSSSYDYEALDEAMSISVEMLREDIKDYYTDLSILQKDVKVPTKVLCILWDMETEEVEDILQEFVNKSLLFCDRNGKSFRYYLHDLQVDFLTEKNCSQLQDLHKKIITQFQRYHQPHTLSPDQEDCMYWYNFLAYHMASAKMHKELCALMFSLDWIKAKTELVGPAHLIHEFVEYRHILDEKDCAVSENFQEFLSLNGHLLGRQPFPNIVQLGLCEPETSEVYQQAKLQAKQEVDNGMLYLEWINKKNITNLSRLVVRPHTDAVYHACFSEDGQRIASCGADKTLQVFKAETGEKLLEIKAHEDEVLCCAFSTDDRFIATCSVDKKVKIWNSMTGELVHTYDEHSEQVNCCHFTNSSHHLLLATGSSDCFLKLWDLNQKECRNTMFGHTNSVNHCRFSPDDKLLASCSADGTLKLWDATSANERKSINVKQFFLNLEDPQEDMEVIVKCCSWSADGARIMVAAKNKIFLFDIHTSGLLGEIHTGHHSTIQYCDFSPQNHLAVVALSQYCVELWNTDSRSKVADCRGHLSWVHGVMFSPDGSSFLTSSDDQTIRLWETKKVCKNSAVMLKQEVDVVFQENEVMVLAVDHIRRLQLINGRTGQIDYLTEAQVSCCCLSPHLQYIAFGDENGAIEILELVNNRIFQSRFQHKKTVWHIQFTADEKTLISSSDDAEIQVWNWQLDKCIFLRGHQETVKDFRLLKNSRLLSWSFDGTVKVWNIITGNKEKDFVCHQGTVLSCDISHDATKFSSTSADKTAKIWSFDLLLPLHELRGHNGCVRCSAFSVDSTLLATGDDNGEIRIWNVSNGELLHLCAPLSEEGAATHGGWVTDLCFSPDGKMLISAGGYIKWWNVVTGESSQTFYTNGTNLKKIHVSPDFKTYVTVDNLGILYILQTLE
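Material: biochemical Apaf-1 apoptosome reconstitution; Medium: 20 mM HEPES buffer, pH 7.5, containing CHAPS and BSA; Reagent: dATP, cytochrome c, and (Z-DEVD)2-Rh110 caspase-3 substrate; Times: 30 min preincubation, 50 min reaction, room temperature; Signal: Rh110 fluorescence, excitation 480 nm, emission 540 nm; Measure: Caspase-3 activity via Apaf-1.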
Rh110 act interf – counter-screen for Apaf-1 activators: fluorescence interference; shares compounds with Apaf1 activ; Rh110 fluorescence interference, quenched caspase reaction, Ex480/Em540; fluorescence interference (activity change), % at 20 µM, hits read low; 980 tested, under 10 active; AID 504616;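 active = mean activity change at or below -40% when tested at 20 µM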
Apaf-1 act conf – confirmation of human Apaf-1 activators. activity change, negative = activation, % at 20 µM. 5% of 980 active. reconstituted apoptosome caspase-3 activity, DEVD-Rh110 fluorescence; hits give low values. shares compounds with Apaf1 activ;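 active = mean activity change at or below -40%, meaning activation of 40% or more, at 20 µM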
Of the large screens only hits and unclear results are named; the others gave an inactive call (follow-up assays come after a bar, where shown).

CC(C)C(NS(=O)(=O)c1ccc2c(c1)oc(=O)n2C)C(=O)N1CCN(C2CCCCC2)CC1 (stereo unspecified)	Apaf1 activ -54 | Rh110 act interf inactive | Apaf-1 act conf inactive
CCOc1ccc(-c2cc(C(=O)NCCCn3ccnc3)c3cc(Br)ccc3n2)cc1	none
Cc1ccc(Sc2ncccc2C(=O)NCc2cc([N+](=O)[O-])ccc2O)c(C)c1	Apaf1 activ -47.8 | Rh110 act interf inactive | Apaf-1 act conf inactive
COc1ccc2c(c1)Cc1sc(NC(C)=O)nc1-2	none
CCOc1cc(/C=C2\C(=O)N(c3ccc(C(N)=O)cc3)N=C2C)ccc1OC(=O)c1cccs1	none
O=C1C2=C(c3ccccc31)[N+](=O)C1CCCCC1N2[O-] (stereo unspecified)	none
O=C(NC(Cc1ccccc1)C(=O)NCc1ccccn1)c1ccco1 (stereo unspecified)	Apaf1 activ -187.4 | Rh110 act interf inactive | Apaf-1 act conf inactive
CCC(COC(=O)c1ccccc1)Oc1cc(NCc2ccccc2)c2ncn(C(C)C)c2c1 (stereo unspecified)	none
N#Cc1sc2nc(-c3ccccc3)cc(-c3ccco3)c2c1N	none
COCCn1c(=S)[nH]c2cc(C(=O)N3CCN(c4cccc(Cl)c4)CC3)ccc2c1=O	Apaf1 activ -324.5 | Rh110 act interf inactive | Apaf-1 act conf inactive
CN(C)/C=C/C(=O)c1ccc(S(=O)(=O)c2ccccc2)cc1	Apaf1 activ -61 | Rh110 act interf inactive | Apaf-1 act conf inactive
c1csc(Cc2nn3c(-c4n[nH]c5c4CCC5)nnc3s2)c1	none
CCCCCN=C(N)N/N=C/c1c[nH]c2ccc(OC)cc12	none
COc1ccc(Oc2nnc(-c3ccc(C)cc3)c3ccccc23)cc1	Apaf1 activ -172 | Rh110 act interf inactive | Apaf-1 act conf inactive
COC(=O)c1c(N)n(CCCN2CCOCC2)c2nc3ccccc3nc12	Apaf1 activ -72 | Rh110 act interf inactive | Apaf-1 act conf inactive
Cc1cccc(-n2ncc3c2CCCC3NC(=O)CN2CCCC2=O)c1C (stereo unspecified)	Apaf1 activ -203 | Rh110 act interf inactive | Apaf-1 act conf inactive
CC1=NN(c2ccc(C)cc2C)C(=O)C1C(c1ccccc1)C1C(=O)N(c2ccc(C)cc2C)N=C1C (stereo unspecified)	none
CCN(CCCNC(=O)CCn1c(=O)[nH]c2ccccc2c1=O)c1ccccc1	Apaf1 activ -505 | Rh110 act interf inactive | Apaf-1 act conf inactive
COC(=O)c1c(NC(=O)COc2ccc(Cl)cc2)sc2c1CC(C)(C)NC2(C)C	none
c1cc(SC2CCCCC2)cc(-c2nc3cnccn3c2NC2CCCCC2)c1	none
CCN(C(=O)c1coc(=O)c(Br)c1)c1ccc2c(c1)OCO2	none
Cc1cc2cc(CNC(=O)NC3CCCCC3)ccc2n1C	none
COc1ccccc1NS(=O)(=O)c1cccc(C(=O)N2CCN(C/C=C/c3ccccc3)CC2)c1	none
CCC(=Nc1ccc(N)cc1)C1=C(O)C(C(=O)OC)C(C)(C)CC1=O (stereo unspecified)	none
COC(=O)c1ccc(N2CC3CNC(=O)C2(C(=O)OC)N3C)cc1 (stereo unspecified)	none
COc1ccc(CC2S/C(=N/N=C/c3ccccc3O)NC2=O)cc1 (stereo unspecified)	Apaf1 activ -523.6 | Rh110 act interf inactive | Apaf-1 act conf inactive
CCCN1CCCc2cc(CN)ccc21	none
CCN(CC)C(=O)C1CCCN(C(=O)Nc2ccc3nsnc3c2)C1 (stereo unspecified)	none
COc1ccc(C(=O)Nc2ccccc2C(=O)N(Cc2ccco2)C(C(N)=O)C(C)C)cc1 (stereo unspecified)	Apaf1 activ -351.3 | Rh110 act interf inactive | Apaf-1 act conf inactive
Cc1ccc(NC(=O)c2ccc(CN3CCc4ccccc4C3)cc2)cc1	none
O=[N+]([O-])c1ccc(/C=C/c2ccc3cccc([N+](=O)[O-])c3n2)cc1	Apaf1 activ -107 | Rh110 act interf inactive | Apaf-1 act conf inactive
O=C(C[n+]1cccc(C(=O)N/N=C/c2ccc(Br)cc2)c1)c1ccccc1	none
CC(NC(=O)c1ccccc1Cl)C(=O)O (stereo unspecified)	Apaf1 activ -532.5 | Rh110 act interf inactive | Apaf-1 act conf inactive
O=C(NCCc1ccccc1)c1ccc2nc(-c3ccco3)c(-c3ccco3)nc2c1	none
Nc1cc2nsnc2cc1Br	none
C=CCNc1nc(Cl)nc(Nc2ccc(OCC)cc2)n1	Apaf1 activ -51.5 | Rh110 act interf inactive | Apaf-1 act conf inactive
O=C1c2ccccc2C(=O)c2c1oc(C(F)(F)F)c2C(=O)c1ccccc1	none
C[C@H](CO)N1C[C@H](C)[C@@H](CN(C)Cc2ccc(Cl)c(Cl)c2)Oc2c(NC(=O)CCC(F)(F)F)cccc2C1=O	none
CC(C)(C)NC(=O)C[C@H]1C[C@H](C(=O)N2CCOCC2)[C@@]2(CCC3CCCC3)c3[nH]c4ccc(Cl)cc4c3CCN2C1=O	none
CCCCn1c(=O)[nH]c(=O)c2c1nc(-c1ccc([N+](=O)[O-])cc1)n2CC	Apaf1 activ -45 | Rh110 act interf inactive | Apaf-1 act conf inactive
CCNC(=S)Nc1cccc(NC(=O)c2ccccc2O)c1	Apaf1 activ -206.5 | Rh110 act interf inactive | Apaf-1 act conf inactive
COc1cc(OC)c2c(-c3ccccc3)cc(=O)oc2c1C(CCN1CCOCC1)c1ccc2c(c1)OCO2 (stereo unspecified)	none
C=CCN1C=C2C(=O)C(C)(OC(=O)CCC(=O)OC)C(=O)C=C2C=C1C1CC1 (stereo unspecified)	none
CC(C)Oc1ccc(N2CC(C(=O)Nc3ccc(N4CCOCC4)cc3)CC2=O)cc1 (stereo unspecified)	Apaf1 activ -107 | Rh110 act interf inactive | Apaf-1 act conf inactive
CC(C)C[C@@H]1CN=C(N)N1C[C@@H]1CCCN1C[C@H](C)N1C[C@@H](Cc2ccccc2)N(CCc2ccc(Cl)c(Cl)c2)C1=N	none
COc1ccc(-c2cc(=O)n(CCC#N)[nH]2)cc1	none
CCOC(=O)N1CCC(NC(=O)CCC(=O)N2CCOc3ccccc32)CC1	Apaf1 activ -305 | Rh110 act interf inactive | Apaf-1 act conf inactive
Cc1ccc(Oc2nsnc2N2CCOCC2)cc1	Apaf1 activ -106 | Rh110 act interf inactive | Apaf-1 act conf inactive
CC(=O)c1ccc(NC2=C(N3CCOCC3)C(=O)c3ccccc3C2=O)cc1	none
CC(C)(C)C(=O)[C@@H]1[C@@H]2C(=O)N(c3ccc4c(c3)OCCO4)C(=O)[C@@H]2C2c3ccccc3C=CN21 (stereo partly specified)	none
O=C1c2ccccc2-c2onc3c(N4CCN(CCO)CC4)cc(N4CCN(C(=O)c5ccco5)CC4)c1c23	none
CN(C)c1ccnc2c[cH-]cc12.[Fe].c1ccc(-[c-]2[c-](-c3ccccc3)[c-](-c3ccccc3)[c-](-c3ccccc3)[c-]2-c2ccccc2)cc1 (stereo unspecified)	none
O=C(NC1CC1)c1ccc(CS(=O)c2ccccc2)o1 (stereo unspecified)	Apaf1 activ -96.6 | Rh110 act interf inactive | Apaf-1 act conf inactive
COc1ccc(CCN2CCC(Nc3nc4ccccc4n3Cc3ccc(F)cc3)CC2)cc1	none
O=S(=O)(c1ccc(Br)cc1)N1CCN(c2ccc3nnc(-c4ccccc4)n3n2)CC1	none
